Assay [1] has as its target Ribonucleoside-diphosphate reductase large subunit (Homo sapiens) (UniProt P23921). In words: Binding affinity to RRM1 in human NCI-H358 cells at 1 uM by mass spectrometry based pull down assay. Format: cell-based.
Assay [2] concerns the target ATP synthase F(1) complex subunit gamma, mitochondrial (Homo sapiens) (UniProt P36542). In words: Binding affinity to ATP5C1 in human NCI-H358 cells at 1 uM by mass spectrometry based pull down assay. Format: cell-based.
The target of assay [3] is Protein phosphatase 1G (Homo sapiens) (UniProt O15355). In words: Binding affinity to PPM1G in human NCI-H358 cells at 1 uM by mass spectrometry based pull down assay. Format: cell-based.
For assay [4], the target named is Catenin alpha-1 (Homo sapiens) (UniProt P35221). The assay can be described thus: Binding affinity to CTNNA1 in human NCI-H358 cells at 1 uM by mass spectrometry based pull down assay. Format: cell-based.
Assay [5] has as its target Citrate synthase, mitochondrial (Homo sapiens) (UniProt O75390). In words: Binding affinity to CS in human NCI-H23 cells at 1 uM by mass spectrometry based pull down assay. Format: cell-based.
Assay [6] addresses Filamin-B (Homo sapiens) (UniProt O75369). The assay can be described thus: Binding affinity to FLNB in human NCI-H358 cells at 1 uM by mass spectrometry based pull down assay. Format: cell-based.
The target in assay [7] is T1, Aurora kinase A (Homo sapiens) (UniProt O14965).
T1 sequence (whole entry): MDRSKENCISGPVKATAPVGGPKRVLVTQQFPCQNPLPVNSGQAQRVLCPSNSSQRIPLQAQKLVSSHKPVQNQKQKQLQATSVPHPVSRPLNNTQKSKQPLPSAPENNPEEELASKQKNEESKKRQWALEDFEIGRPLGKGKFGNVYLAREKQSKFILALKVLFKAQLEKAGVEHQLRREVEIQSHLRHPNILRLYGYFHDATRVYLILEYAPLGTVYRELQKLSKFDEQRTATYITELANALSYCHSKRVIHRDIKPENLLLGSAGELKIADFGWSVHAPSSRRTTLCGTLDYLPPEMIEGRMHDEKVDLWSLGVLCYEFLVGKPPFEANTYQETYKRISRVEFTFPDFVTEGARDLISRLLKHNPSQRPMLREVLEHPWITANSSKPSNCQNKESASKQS
The assay can be described thus: Binding affinity to AURKA in human NCI-H358 cells at 1 uM by mass spectrometry based pull down assay. Format: cell-based.

Assay [8] has as its target (E3-independent) E2 ubiquitin-conjugating enzyme (Homo sapiens) (UniProt Q9C0C9). The assay can be described thus: Binding affinity to UBE2O in human NCI-H358 cells at 1 uM by mass spectrometry based pull down assay. Format: cell-based.
For assay [9], the target named is Heterogeneous nuclear ribonucleoprotein H2 (Homo sapiens) (UniProt P55795). In words: Binding affinity to HNRNPH2 in human NCI-H358 cells at 1 uM by mass spectrometry based pull down assay. Format: cell-based.
Assay [10] addresses F-actin-capping protein subunit alpha-1 (Homo sapiens) (UniProt P52907). The assay can be described thus: Binding affinity to CAPZA1 in human NCI-H358 cells at 1 uM by mass spectrometry based pull down assay. Format: cell-based.
Assay [11] concerns the target T2, Dual specificity mitogen-activated protein kinase kinase 3 (Homo sapiens) (UniProt P46734).
T2 sequence (whole entry): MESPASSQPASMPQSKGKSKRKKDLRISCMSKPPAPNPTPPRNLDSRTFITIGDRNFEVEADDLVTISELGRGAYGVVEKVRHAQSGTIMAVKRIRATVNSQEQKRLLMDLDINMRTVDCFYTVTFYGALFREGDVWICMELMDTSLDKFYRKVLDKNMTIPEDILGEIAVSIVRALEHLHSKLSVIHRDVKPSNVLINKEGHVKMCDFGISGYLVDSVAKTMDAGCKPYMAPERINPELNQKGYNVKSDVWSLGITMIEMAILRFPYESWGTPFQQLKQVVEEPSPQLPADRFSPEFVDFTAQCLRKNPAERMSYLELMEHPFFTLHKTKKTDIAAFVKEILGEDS
The assay can be described thus: Binding affinity to MAP2K3 in human NCI-H358 cells at 1 uM by mass spectrometry based pull down assay. Format: cell-based.

Assay [12] has as its target Src substrate cortactin (Homo sapiens) (UniProt Q14247). In words: Binding affinity to CTTN in human NCI-H23 cells at 1 uM by mass spectrometry based pull down assay. Format: cell-based.
The target of assay [13] is Deoxyribose-phosphate aldolase (Homo sapiens) (UniProt Q9Y315). The assay can be described thus: Binding affinity to DERA in human NCI-H358 cells at 1 uM by mass spectrometry based pull down assay. Format: cell-based.
Assay [14] has as its system NCI-H23. The assay can be described thus: Binding affinity to PSMA1 in human NCI-H23 cells at 1 uM by mass spectrometry based pull down assay. Format: cell-based.
Assay [15] concerns the target T-complex protein 1 subunit epsilon (Homo sapiens) (UniProt P48643). In words: Binding affinity to CCT5 in human NCI-H358 cells at 1 uM by mass spectrometry based pull down assay. Format: cell-based.
In assay [16] the target is Translation initiation factor eIF2B subunit gamma (Homo sapiens) (UniProt Q9NR50). In words: Binding affinity to EIF2B3 in human NCI-H358 cells at 1 uM by mass spectrometry based pull down assay. Format: cell-based.
Assay [17] deals with Eukaryotic translation initiation factor 2-alpha kinase 3 (Homo sapiens) (UniProt Q9NZJ5). In words: Inhibition of PEK in human SKCO1 cells at 1 uM after 4 hrs using biotin labeled DLKPSNIFFTMDDVVK probe by mass-spectrometric analysis relative to control. Format: cell-based.
For assay [18], the target named is T3, Mitogen-activated protein kinase kinase kinase 7 (Homo sapiens) (UniProt O43318).
T3 sequence (whole entry): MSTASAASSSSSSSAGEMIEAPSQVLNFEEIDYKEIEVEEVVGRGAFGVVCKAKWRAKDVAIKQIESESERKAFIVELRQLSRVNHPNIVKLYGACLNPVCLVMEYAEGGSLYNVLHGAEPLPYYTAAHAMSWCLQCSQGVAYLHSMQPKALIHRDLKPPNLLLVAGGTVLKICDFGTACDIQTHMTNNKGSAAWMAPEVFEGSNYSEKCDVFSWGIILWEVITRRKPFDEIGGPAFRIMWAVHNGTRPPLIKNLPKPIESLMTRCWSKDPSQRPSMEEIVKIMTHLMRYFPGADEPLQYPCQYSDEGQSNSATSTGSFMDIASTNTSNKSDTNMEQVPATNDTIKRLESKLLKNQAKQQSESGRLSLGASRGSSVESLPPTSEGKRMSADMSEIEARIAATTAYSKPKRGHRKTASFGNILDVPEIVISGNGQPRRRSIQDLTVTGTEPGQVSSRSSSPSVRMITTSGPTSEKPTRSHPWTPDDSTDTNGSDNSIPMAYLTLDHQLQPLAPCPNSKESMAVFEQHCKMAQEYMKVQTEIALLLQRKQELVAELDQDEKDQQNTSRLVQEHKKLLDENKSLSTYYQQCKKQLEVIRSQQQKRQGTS
In words: Inhibition of TAK1 in RA patient-derived synovial fibroblasts assessed as inhibition of TNFalpha-induced cytokine secretion at 3 uM preincubated for 3 hrs followed by TNFalpha stimulation measured after 18 hrs by sandwich immunoassay. The procedure, abridged: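 Primary RA synovial fibroblasts (donor RA2159) seeded 1000 cells/well and grown ~24 h at 37 °C, 5% CO2. Starved overnight in basal medium, then ~4 h in basal medium with 0.1% BSA. Two adjacent wells pooled per replicate, in biological duplicate. Supernatants diluted 1:3 and run on Luminex 27-plex/21-plex sandwich immunoassays for 48 analytes, with spiked-ligand and mock-supernatant background controls.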

The source made the active and inactive calls. The rule behind the calls is not given here.

Broadly, the inhibition is the relative decrease from the control value, in per cent.

Translation initiation factor eIF2B subunit gamma (Homo sapiens), sequence (Q9NR50 whole entry): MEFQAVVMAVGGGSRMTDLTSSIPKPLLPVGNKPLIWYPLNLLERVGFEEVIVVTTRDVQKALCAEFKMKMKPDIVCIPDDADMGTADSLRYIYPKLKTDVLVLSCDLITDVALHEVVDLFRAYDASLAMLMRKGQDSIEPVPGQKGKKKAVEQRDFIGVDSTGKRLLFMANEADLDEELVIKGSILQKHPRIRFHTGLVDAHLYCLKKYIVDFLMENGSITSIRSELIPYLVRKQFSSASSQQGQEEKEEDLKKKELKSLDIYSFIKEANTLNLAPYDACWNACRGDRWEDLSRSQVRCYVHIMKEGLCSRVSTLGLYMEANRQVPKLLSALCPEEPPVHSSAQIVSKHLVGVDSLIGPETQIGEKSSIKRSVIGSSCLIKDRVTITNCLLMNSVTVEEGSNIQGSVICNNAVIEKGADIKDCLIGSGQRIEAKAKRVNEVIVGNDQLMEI
Deoxyribose-phosphate aldolase (Homo sapiens), sequence (Q9Y315 whole entry): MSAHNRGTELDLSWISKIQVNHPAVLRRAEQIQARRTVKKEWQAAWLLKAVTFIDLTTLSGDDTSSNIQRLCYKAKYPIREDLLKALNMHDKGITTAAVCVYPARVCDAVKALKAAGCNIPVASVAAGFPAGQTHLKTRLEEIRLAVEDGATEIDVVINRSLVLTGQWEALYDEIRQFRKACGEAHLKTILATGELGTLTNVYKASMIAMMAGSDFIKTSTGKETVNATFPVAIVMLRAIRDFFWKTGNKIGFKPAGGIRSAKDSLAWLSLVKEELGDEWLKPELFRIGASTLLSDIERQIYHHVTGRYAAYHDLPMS
ATP synthase F(1) complex subunit gamma, mitochondrial (Homo sapiens), sequence (P36542 whole entry, one chain of several): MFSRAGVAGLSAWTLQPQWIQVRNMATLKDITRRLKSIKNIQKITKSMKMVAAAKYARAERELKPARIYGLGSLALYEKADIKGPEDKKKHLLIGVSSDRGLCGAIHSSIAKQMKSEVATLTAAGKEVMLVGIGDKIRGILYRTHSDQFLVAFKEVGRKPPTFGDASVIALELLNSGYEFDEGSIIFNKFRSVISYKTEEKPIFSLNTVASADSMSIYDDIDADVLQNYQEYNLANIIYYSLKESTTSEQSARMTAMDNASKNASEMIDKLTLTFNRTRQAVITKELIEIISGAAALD
Filamin-B (Homo sapiens), sequence (O75369 whole entry): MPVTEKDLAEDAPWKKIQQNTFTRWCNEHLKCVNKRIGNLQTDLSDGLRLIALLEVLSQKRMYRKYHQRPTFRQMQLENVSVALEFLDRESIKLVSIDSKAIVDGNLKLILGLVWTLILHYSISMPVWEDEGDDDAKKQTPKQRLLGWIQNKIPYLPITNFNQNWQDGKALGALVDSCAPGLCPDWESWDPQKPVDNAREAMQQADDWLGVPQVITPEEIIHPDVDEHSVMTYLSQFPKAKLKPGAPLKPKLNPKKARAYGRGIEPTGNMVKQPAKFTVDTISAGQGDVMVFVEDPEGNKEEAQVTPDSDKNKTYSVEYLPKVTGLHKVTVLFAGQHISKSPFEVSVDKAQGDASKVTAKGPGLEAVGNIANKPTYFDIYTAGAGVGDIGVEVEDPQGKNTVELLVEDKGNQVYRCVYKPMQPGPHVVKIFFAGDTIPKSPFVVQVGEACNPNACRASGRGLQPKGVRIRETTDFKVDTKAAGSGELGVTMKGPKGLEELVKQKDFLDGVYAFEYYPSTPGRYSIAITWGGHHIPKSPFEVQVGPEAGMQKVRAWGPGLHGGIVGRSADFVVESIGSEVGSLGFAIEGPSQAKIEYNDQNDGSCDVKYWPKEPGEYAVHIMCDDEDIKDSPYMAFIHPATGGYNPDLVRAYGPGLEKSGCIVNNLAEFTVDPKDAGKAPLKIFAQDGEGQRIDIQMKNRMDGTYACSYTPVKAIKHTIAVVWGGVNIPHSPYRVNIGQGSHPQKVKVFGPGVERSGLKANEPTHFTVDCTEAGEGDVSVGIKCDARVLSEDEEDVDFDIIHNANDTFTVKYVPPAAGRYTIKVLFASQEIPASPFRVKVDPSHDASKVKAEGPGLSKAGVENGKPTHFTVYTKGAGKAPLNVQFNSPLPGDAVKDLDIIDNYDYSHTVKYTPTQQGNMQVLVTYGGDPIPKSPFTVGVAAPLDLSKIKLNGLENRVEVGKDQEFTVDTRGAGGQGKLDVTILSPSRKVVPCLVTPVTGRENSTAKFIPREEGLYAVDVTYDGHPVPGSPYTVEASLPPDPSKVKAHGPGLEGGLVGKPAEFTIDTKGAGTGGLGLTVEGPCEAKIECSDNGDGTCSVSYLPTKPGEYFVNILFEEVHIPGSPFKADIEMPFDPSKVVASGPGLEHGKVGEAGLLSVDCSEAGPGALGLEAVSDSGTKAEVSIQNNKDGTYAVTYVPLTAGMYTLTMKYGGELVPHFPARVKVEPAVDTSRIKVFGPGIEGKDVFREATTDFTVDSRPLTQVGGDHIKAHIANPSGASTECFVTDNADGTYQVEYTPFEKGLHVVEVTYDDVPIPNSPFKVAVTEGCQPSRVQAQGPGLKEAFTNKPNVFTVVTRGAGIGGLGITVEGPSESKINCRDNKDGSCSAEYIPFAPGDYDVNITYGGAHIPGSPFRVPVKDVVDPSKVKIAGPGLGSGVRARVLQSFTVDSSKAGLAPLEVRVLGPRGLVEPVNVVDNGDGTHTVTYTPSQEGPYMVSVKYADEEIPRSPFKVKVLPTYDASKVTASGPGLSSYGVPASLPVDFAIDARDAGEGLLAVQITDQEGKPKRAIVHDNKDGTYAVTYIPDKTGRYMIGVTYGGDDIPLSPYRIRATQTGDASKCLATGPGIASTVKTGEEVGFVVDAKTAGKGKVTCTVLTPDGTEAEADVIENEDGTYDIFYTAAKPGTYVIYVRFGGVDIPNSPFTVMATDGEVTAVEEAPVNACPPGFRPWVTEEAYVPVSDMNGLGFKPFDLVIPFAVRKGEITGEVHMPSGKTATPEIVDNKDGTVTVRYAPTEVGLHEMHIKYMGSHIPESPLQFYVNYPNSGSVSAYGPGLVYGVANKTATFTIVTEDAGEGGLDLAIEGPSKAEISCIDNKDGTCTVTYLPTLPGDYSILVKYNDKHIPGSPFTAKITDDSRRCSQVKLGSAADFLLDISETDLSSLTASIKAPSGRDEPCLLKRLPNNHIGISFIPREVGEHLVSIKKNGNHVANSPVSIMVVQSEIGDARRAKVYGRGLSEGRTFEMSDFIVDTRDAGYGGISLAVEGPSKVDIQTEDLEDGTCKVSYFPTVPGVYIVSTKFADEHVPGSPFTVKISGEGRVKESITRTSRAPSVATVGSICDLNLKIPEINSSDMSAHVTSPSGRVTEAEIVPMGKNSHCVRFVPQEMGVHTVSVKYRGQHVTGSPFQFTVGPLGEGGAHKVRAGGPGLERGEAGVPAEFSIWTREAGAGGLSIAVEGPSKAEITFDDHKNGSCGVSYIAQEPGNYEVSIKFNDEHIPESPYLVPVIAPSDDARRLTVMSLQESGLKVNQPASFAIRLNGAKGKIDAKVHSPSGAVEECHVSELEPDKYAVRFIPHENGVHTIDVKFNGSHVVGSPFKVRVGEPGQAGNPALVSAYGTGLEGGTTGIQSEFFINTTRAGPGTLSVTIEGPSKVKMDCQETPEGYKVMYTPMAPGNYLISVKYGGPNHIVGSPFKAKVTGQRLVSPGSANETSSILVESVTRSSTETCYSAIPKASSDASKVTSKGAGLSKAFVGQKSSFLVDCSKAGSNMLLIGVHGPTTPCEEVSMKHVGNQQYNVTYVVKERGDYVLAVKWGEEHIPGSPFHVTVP
Citrate synthase, mitochondrial (Homo sapiens), sequence (O75390 whole entry): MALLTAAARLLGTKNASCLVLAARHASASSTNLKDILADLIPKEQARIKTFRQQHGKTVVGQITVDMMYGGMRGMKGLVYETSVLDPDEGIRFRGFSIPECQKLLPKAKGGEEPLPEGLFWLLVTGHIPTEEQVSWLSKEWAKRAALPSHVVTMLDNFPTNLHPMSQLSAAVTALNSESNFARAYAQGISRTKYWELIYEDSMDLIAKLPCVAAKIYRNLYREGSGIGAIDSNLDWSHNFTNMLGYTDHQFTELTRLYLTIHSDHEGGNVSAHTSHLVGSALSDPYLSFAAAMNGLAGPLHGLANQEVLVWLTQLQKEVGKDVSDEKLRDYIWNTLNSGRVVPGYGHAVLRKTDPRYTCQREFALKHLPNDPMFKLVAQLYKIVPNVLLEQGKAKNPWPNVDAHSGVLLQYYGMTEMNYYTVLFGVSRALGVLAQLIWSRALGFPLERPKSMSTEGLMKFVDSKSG
Heterogeneous nuclear ribonucleoprotein H2 (Homo sapiens), sequence (P55795 whole entry): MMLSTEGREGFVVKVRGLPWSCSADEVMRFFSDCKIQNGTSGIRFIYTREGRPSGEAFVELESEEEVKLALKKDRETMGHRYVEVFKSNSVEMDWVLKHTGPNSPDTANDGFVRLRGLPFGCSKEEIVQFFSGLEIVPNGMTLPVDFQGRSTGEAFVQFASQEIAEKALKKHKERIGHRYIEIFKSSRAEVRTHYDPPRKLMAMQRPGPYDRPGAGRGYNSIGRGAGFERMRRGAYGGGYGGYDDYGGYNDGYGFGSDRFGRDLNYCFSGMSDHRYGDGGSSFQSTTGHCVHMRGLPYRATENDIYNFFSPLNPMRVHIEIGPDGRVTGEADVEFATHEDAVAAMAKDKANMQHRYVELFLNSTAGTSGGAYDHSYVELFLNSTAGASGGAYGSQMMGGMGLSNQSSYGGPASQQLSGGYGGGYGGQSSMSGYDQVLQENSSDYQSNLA

On to `C=CC(=O)Nc1ccccc1Nc1nc(Nc2ccc(N3CCN(CCOCCOCCOCCNC(=O)CCCC[C@@H]4SC[C@@H]5NC(=O)N[C@@H]54)CC3)cc2)ncc1Cl`, for which the outcome in [1], in [2], in assay [3], in assay [4], in assay [5] and in [6] was Active. Besides, the outcome in assay [7], in assay [8], in assay [9], in [10], in [11] and in [12] was Active. Also, the result in assay [13], in [14], in assay [15] and in assay [16] was Active.
For the molecule `COc1cc(O)c2c(c1)/C=C/C[C@H](O)[C@H](O)C(=O)/C=C\C[C@H](C)OC2=O`, the inhibition in [17] was -10%.
Take `C=CC(=O)Nc1ccccc1Oc1nc(Nc2cnn(CCOC)c2)ncc1Cl`: the inhibition result in assay [18] was “Active”.

The values are drawn from ChEMBL document CHEMBL4118021, “Studies of TAK1-centered polypharmacology with novel covalent TAK1 inhibitors” (Bioorg Med Chem, 2017).
